Experiments:
[1] = Partition coefficient (logP); assay type: physicochemical; conditions: octanol/water
Outline: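 Octanol and water pre-equilibrated (shaken 6 h, stood overnight); ~0.5 mg compound added, shaken 1 h at room temperature, centrifuged 1 h at 1000 rpm, left 30 h to equilibrate. Each phase read by UV absorbance, concentration from extinction coefficients via Beer-Lambert using standard curves over 2-300 µM. Duplicate or triplicate; mean of two values within 15%.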

MCF7 [2] = test: In vitro cytotoxic concentration required to reduce MCF-7 cell growth by 50%; assay type: functional; conditions: Homo sapiens
Outline: (§1)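 MCF-7 cells kept in RPMI 1640 with 10% heat-inactivated FBS, penicillin and streptomycin; 5×10^4 to 6×10^4 cells per well dosed with compound in PBS at final 0.001, 0.01, 0.1, 1, 10 and 100 µM; 48 h at 37 °C, 10% CO2. Brief trypsin release, viable cells counted by trypan blue exclusion; triplicate, untreated wells as control. CC50 = concentration giving 50% growth reduction versus control.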

CCRF-CEM [3] = test: Tested for intracellular levels of AZT phosphate against CEM cell lines.; assay type: functional, Homo sapiens
Outline: (§2)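 About 1.5×10^6 MCF-7 or 3×10^6 CEM cells exposed to 100 µM compound for 17 h, then medium removed. Phosphorylated fractions (phosphates plus phosphoramidate) dephosphorylated with potato acid phosphatase in potassium hydrogen phthalate buffer, 4 h at 37 °C, dried, reconstituted in FPIA buffer; AZT quantified by RIA and phosphorylated amounts extrapolated. Reported as pmol per million cells.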

CCRF-CEM [4] = test: Cytotoxic activity against CEM cell lines.; assay type: functional, Homo sapiens
MCF7 [5] = test: Cytotoxic activity against MCF-7 cell lines.; assay type: functional, Homo sapiens; outline: as §1
MCF7 [6] = test: Tested for intracellular levels of AZT phosphate against MCF-7 cell lines.; assay type: functional, Homo sapiens; outline: as §2
CCRF-CEM [7] = test: Tested for intracellular levels of phosphoramidate against CEM cell lines.; assay type: functional, Homo sapiens; outline: as §2
MCF7 [8] = test: Tested for intracellular levels of phosphoramidate against MCF-7 cell lines.; assay type: functional, Homo sapiens; outline: as §2

| logP [1] | SMILES | CC50 (MCF7 [2]) [µM] | further results |
| --- | --- | --- | --- |
| -1.59 | COC(=O)[C@H](Cc1ccc(O)cc1)NP(=O)(O)OC[C@H]1OC(n2cc(C)c(=O)[nH]c2=O)C[C@H]1N=[N+]=[N-] (stereo not given in full) | 10 |  |
| -1.64 | CNC(=O)[C@@H](NP(=O)(O)OC[C@H]1OC(n2cc(C)c(=O)[nH]c2=O)C[C@H]1N=[N+]=[N-])C(C)C (stereo not given in full) | 2.2 |  |
| -1.25 | COC(=O)[C@H](C)NP(=O)(O)OC[C@H]1OC(n2cc(C)c(=O)[nH]c2=O)C[C@H]1N=[N+]=[N-] (stereo not given in full) | 5.8 |  |
| -1.38 | CNC(=O)[C@H](Cc1ccc(O)cc1)NP(=O)(O)OC[C@H]1OC(n2cc(C)c(=O)[nH]c2=O)C[C@H]1N=[N+]=[N-] (stereo not given in full) | > 100 |  |
| -1.36 | COC(=O)[C@@H](Cc1c[nH]c2ccccc12)NP(=O)(O)OC[C@H]1O[C@@H](n2cc(C)c(=O)[nH]c2=O)C[C@@H]1N=[N+]=[N-] | > 100 |  |
| -1.39 | Cc1cn(C2C[C@@H](N=[N+]=[N-])[C@@H](COP(=O)(O)N[C@@H](Cc3c[nH]c4ccccc34)C(=O)NC3CC3)O2)c(=O)[nH]c1=O (stereo not given in full) | 90 |  |
| -1.49 | CNC(=O)[C@H](Cc1ccccc1)NP(=O)(O)OC[C@H]1OC(n2cc(C)c(=O)[nH]c2=O)C[C@H]1N=[N+]=[N-] (stereo not given in full) | 1.4 |  |
| -1.24 | COC(=O)CNP(=O)(O)OC[C@H]1OC(n2cc(C)c(=O)[nH]c2=O)C[C@H]1N=[N+]=[N-] (stereo not given in full) | > 100 |  |
| -1.38 | CNC(=O)[C@H](Cc1c[nH]c2ccccc12)NP(=O)(O)OC[C@H]1OC(n2cc(C)c(=O)[nH]c2=O)C[C@H]1N=[N+]=[N-] (stereo not given in full) | 0.016 |  |
|  | Cc1cn([C@H]2C[C@H](N=[N+]=[N-])[C@@H](CO)O2)c(=O)[nH]c1=O [ZIDOVUDINE] |  | Amount (CCRF-CEM [3]): 810.9 pM (10e6*cells)-1; Cytotoxicity (CCRF-CEM [4]): 14.3 µM; Cytotoxicity (MCF7 [5]): 0.008 µM; Amount (MCF7 [6]): 2658.4 pM (10e6*cells)-1 |
| -1.84 | COC(=O)[C@H](Cc1ccccc1)NP(=O)(O)OC[C@H]1O[C@@H](n2cc(C)c(=O)[nH]c2=O)C[C@@H]1N=[N+]=[N-] | 0.4 | Amount (CCRF-CEM [3]): 120.7 pM (10e6*cells)-1; Amount (CCRF-CEM [7]): 7.8 pM (10e6*cells)-1; Cytotoxicity (CCRF-CEM [4]): >100 µM; Cytotoxicity (MCF7 [5]): 0.4 µM; Amount (MCF7 [6]): 221 pM (10e6*cells)-1; Amount (MCF7 [8]): 295 pM (10e6*cells)-1 |
| -1.33 | COC(=O)[C@@H](Cc1ccccc1)NP(=O)(O)OC[C@H]1O[C@@H](n2cc(C)c(=O)[nH]c2=O)C[C@@H]1N=[N+]=[N-] | > 100 |  |
| -1.89 | CNC(=O)[C@@H](Cc1c[nH]c2ccccc12)NP(=O)(O)OC[C@H]1OC(n2cc(C)c(=O)[nH]c2=O)C[C@H]1N=[N+]=[N-] (stereo not given in full) | > 100 |  |
| -1.15 | CNC(=O)CNP(=O)(O)OC[C@H]1O[C@@H](n2cc(C)c(=O)[nH]c2=O)C[C@@H]1N=[N+]=[N-] | 5 |  |
| -1.21 | CNC(=O)[C@H](C)NP(=O)(O)OC[C@H]1OC(n2cc(C)c(=O)[nH]c2=O)C[C@H]1N=[N+]=[N-] (stereo not given in full) | > 100 |  |
| -1.53 | CCNC(=O)[C@H](Cc1c[nH]c2ccccc12)NP(=O)(O)OC[C@H]1OC(n2cc(C)c(=O)[nH]c2=O)C[C@H]1N=[N+]=[N-] (stereo not given in full) | > 100 |  |
| -1.52 | CNC(=O)[C@H](CC(C)C)NP(=O)(O)OC[C@H]1OC(n2cc(C)c(=O)[nH]c2=O)C[C@H]1N=[N+]=[N-] (stereo not given in full) | > 100 |  |
| -1.5 | COC(=O)[C@H](CC(C)C)NP(=O)(O)OC[C@H]1OC(n2cc(C)c(=O)[nH]c2=O)C[C@H]1N=[N+]=[N-] (stereo not given in full) | > 100 |  |
| -0.914 | Cc1cn(C2C[C@@H](N=[N+]=[N-])[C@@H](COP(=O)(O)N[C@@H](Cc3c[nH]c4ccccc34)C(=O)NC3CCCCC3)O2)c(=O)[nH]c1=O (stereo not given in full) | 16 |  |
| -1.7 | CNC(=O)[C@@H](Cc1ccccc1)NP(=O)(O)OC[C@H]1OC(n2cc(C)c(=O)[nH]c2=O)C[C@H]1N=[N+]=[N-] (stereo not given in full) | > 100 |  |
| -0.686 | COC(=O)[C@H](Cc1c[nH]c2ccccc12)NP(=O)(O)OC[C@H]1O[C@@H](n2cc(C)c(=O)[nH]c2=O)C[C@@H]1N=[N+]=[N-] | 0.059 | Amount (CCRF-CEM [3]): 115.8 pM (10e6*cells)-1; Amount (CCRF-CEM [7]): 14.6 pM (10e6*cells)-1; Cytotoxicity (CCRF-CEM [4]): >100 µM; Cytotoxicity (MCF7 [5]): 0.059 µM; Amount (MCF7 [6]): 196.5 pM (10e6*cells)-1; Amount (MCF7 [8]): 213.6 pM (10e6*cells)-1 |
| -1.56 | COC(=O)[C@@H](NP(=O)(O)OC[C@H]1OC(n2cc(C)c(=O)[nH]c2=O)C[C@H]1N=[N+]=[N-])C(C)C (stereo not given in full) | 6 |  |
| -1.3 | Cc1cn(C2C[C@@H](N=[N+]=[N-])[C@@H](COP(=O)(O)N[C@@H](Cc3c[nH]c4ccccc34)C(=O)NC(C)C)O2)c(=O)[nH]c1=O (stereo not given in full) | > 100 |  |

— ChEMBL document CHEMBL1133735, “Synthesis, in vitro anti-breast cancer activity, and intracellular decomposition of amino acid methyl ester and alkyl amide phosphoramidate monoesters of 3'-azido-3'-deoxythymidine (AZT)” (J Med Chem, 2000)
